# A selection: hits, their analogues and other compounds. The true share with any hit is near 2.4%.
# aDG glyco act: alpha-DG glycosylation activation; 360,000 compounds, 0.22% hits; Pro5-aDG cells, alpha-DG glycosylation AlphaScreen (IIH6); 0% Pro5, 100% B10-LARGE cell signal; activation, % at 10 µM;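 active means activation of at least 8% versus controls, or a plate z-score of at least 8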;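 further: Pro5 are CHO cells carrying HIG-tagged alpha-DG that lacks glycosylation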
# 697 NFkB inh: lowers PMA/ionomycin-induced NF-kB signal in 697 B cells; 697 B-cell NF-kB luciferase reporter, 16 h; inhibition, % at 4 µM; 330,000 compounds, 0.33% hits; in the data active means inhibition above about 35%
# NR2E3 ag-1: NR2E3 (human) agonism; inhibition of corepressor binding, % at 4.78 µM; AID 2300; 320,000 compounds, 0.12% hits; GST-NR2E3/biotin-RetCOR TR-FRET, 1536-well;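 active means percent inhibition above the cutoff of mean plus 3 SD of all tested compounds, set per screening campaign, cut at about 20% in these data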;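 further: 0% = DMSO wells and 100% = biotin wells as full block of FRET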
# Target sequence (Q9Y5X4 whole entry, looked up): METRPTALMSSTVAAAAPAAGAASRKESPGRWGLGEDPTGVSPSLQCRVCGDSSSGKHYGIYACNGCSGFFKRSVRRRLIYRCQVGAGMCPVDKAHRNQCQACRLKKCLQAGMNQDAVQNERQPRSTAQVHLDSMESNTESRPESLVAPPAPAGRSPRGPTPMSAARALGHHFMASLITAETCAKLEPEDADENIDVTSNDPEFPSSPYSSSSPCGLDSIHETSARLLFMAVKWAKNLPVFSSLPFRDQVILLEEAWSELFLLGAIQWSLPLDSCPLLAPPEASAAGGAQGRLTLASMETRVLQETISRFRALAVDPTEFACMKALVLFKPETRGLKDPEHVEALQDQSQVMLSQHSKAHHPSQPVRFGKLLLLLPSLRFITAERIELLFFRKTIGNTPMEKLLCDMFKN
#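 System: GST-tagged NR2E3 plus biotinylated RetCOR corepressor; Amount: 1.35 nM GST-tagged NR2E3 final; Dosing: single nominal compound dose of 4.8 µM; Schedule: 5 h incubation at 4 °C; Technique: TR-FRET with europium anti-GST and streptavidin-D2, 340 nm excitation; Controls: biotin wells as high control, 0.6% DMSO wells as low control.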
# NR2E3 ag-2: activates human NR2E3 receptor. Q9Y5X4. CHO-S Gal4-NCOR/VP16-NR2E3 two-hybrid, luciferase. inhibition of corepressor binding, % at 3.98 µM. 360,000 compounds, 0.35% hits;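 active means inhibition above the mean of all tested compounds plus 3 SD, cut at about 70% in these data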;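 further: 0% = DMSO with NR2E3 transfected cells and 100% = cells lacking NR2E3 construct; higher means lower luciferase signal from less NR2E3 corepressor binding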
# Jurkat NFkB inh: inhibitors of the PMA/ionomycin-induced NF-kB reporter in Jurkat cells. inhibition, % at 4 µM. PMA/ionomycin-induced NF-kB luciferase reporter, luminescence. 330,000 compounds, 0.53% hits; in the data active means inhibition above about 50%
# MPTP inh: inhibitors of mitochondrial permeability transition pore; 360,000 compounds, 1.4% hits; isolated mouse mitochondria, Ca2+ swelling absorbance, 30 min; inhibition, % at 10 µM;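 active means inhibition of 50% or more, scaled per plate between neutral and stimulator controls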;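 further: 0% = DMSO wells given calcium and 100% = 1 mM EGTA wells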
# Jurkat NFkB conf: lowers PMA/ionomycin-induced NF-kB signal in Jurkat cells; shares compounds with Jurkat NFkB inh; Jurkat NF-kB luciferase, 16 h; inhibition, % at 4 µM; 2,700 compounds, 27% hits; AID 435020;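 active means inhibition reaching about 45% at 4 µM in either replicate, limit read from the data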;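 further: plate controls were PMA/ionomycin stimulated DMSO wells for no effect and unstimulated DMSO wells for full effect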
# 697 NFkB conf: lowers PMA/ionomycin-induced NF-kB signal in 697 B cells; shares compounds with 697 NFkB inh; AID 449746; 2,000 compounds, 35% hits; inhibition, % at 4 µM; 697 B-cell NF-kB luciferase, 16 h; in the data active means inhibition mostly above about 28%, no sharp cut-off; inactive means mostly below about 22%
# NR2E3 ag confirm: confirmation of human NR2E3 agonists; shares compounds with NR2E3 ag-2; CHO-S mammalian two-hybrid NR2E3-NCOR, luciferase luminescence; inhibition, % at 3.98 µM; 2,300 compounds, 51% hits;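 active means average inhibition above a cutoff equal to the mean inhibition of all tested compounds plus one SD, cut at about 70% in these data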;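 further: 0% = DMSO in NR2E3 cells and 100% = DMSO in cells lacking NR2E3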
# GAL4-VP16 luc: reduces GAL4-VP16 reporter signal in NR2E3 counterscreen; shares compounds with NR2E3 ag-2; CHO-S GAL4-VP16 luciferase reporter, luminescence; inhibition, % at 3.98 µM; 2,300 compounds, 29% hits; AID 624379;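 active means mean inhibition above a cutoff equal to the average over all tested compounds plus one standard deviation, cut at about 70% in these data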;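 further: luciferase from a UAS reporter driven by GAL4-VP16 transactivation; 0% = DMSO with VP16-transfected cells and 100% = DMSO with cells lacking VP16; higher means less reporter light so more repression of VP16 activity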
# * hit, by the source's call; i = inactive; x = no result shown.
SMILES,aDG glyco act,697 NFkB inh,NR2E3 ag-1,NR2E3 ag-2,Jurkat NFkB inh,MPTP inh,Jurkat NFkB conf,NR2E3 ag confirm,GAL4-VP16 luc,others
COc1cccc(CN(C)C(=O)c2cc(COc3ccc(-n4cncn4)cc3)on2)c1,1.0,-13.5,2.9,66.4,11.7,31.4,x,45.9,40.8,
O=C(O)CCC(=O)N(Cc1ccco1)C1CC(=O)N(c2ccccc2)C1=O (stereo not given),0.1,14.1,-1.3,-14.2,-0.4,-0.4,x,x,x,
CC(C)(C)c1ccc(/C=C/C(=O)Nc2nncs2)cc1,0.0,-11.5,-2.0,11.5,-170.9,10.7,-112.7,x,x,
Cc1cc2sc3ccc(C#CC4(O)CCCCC4)cc3c(=O)c2cc1C,1.0,88.2*,4.9,60.0,83.3*,0.4,96.8*,86.4*,35.7,697 NFkB conf=74.8*
COc1ccccc1C(=O)N(CCC1CCCN1C)c1nc2ccccc2s1 (stereo not given),0.7,-315.7,7.9,64.6,-216.1,-0.9,38.3,30.4,-9.6,697 NFkB conf=-288.3
O=C(NNC(=O)c1ccccn1)c1cccc([N+](=O)[O-])c1,0.9,-18.6,0.3,-27.0,-9.3,-0.7,x,x,x,
O[C@@H]1[C@@H](O)C=C2CCN3Cc4cc5c(cc4[C@H]1C23)OCO5 (stereo not given in full),-0.2,-289.3,2.5,89.2*,96.4*,1.7,89.3*,92.1*,85.4*,697 NFkB conf=-229.2
Cc1ccc(C)c(NS(=O)(=O)c2ccc(-c3cnc(C4CC4)o3)cc2)c1,0.3,-211.1,4.0,80.3*,61.2*,5.6,60.0*,59.5,40.2,
CC(=O)N1CCN(C(=O)c2ccc3c(c2)OCCO3)CC1,2.8,16.2,-2.5,-23.6,16.3,-1.1,x,x,x,
COC(=O)c1c(-c2ccc(C)cc2)csc1NC(=O)Cc1ccc(OC)c(OC)c1,1.1,x,x,57.3,x,6.0,x,22.2,32.0,
Cc1ccc(Cn2ccsc2=NC(=O)CCl)cc1,-0.6,94.2*,0.0,13.5,78.2*,-1.1,50.7*,x,x,697 NFkB conf=98.3*
O=Nc1ccc(O)c2ncccc12,-0.2,i,-5.2,55.5,59.7*,1.7,24.6,58.0,21.0,697 NFkB conf=i
Cc1cccc(NS(=O)(=O)c2ccc(-c3cnc(C4CC4)o3)cc2)c1C,0.1,-28.0,2.1,83.3*,60.3*,-0.2,66.2*,77.0*,39.1,
CCC(Cc1ccccc1)NS(=O)(=O)c1ccc2c(c1)NC(=O)C(C)S2 (stereo not given),0.1,-26.0,3.9,49.2,-4.9,5.5,x,62.0,50.2,
Cc1cc(C(=O)COc2cccnc2[N+](=O)[O-])c(C)n1-c1ccccc1,0.1,-6.6,-0.8,70.9*,64.7*,-1.4,18.4,72.0*,54.0,
C=CS(=O)(=O)c1ccc(Oc2ccc(S(=O)(=O)C=C)cc2)cc1,-0.4,2.6,1.4,91.3*,77.7*,26.2,90.5*,68.7,25.9,
O=C(Sc1cccc2cccnc12)c1ccccc1Br,-0.4,-97.3,-5.1,100.2*,100.7*,1.6,69.4*,-23.7,-39.2,
Cc1c(C)c2cccnc2c2ncccc12,0.8,-65.0,0.5,79.2*,78.3*,0.3,83.7*,39.0,9.2,
Nc1c(-c2ccccc2)cnc2c(-c3ccccc3)cnn12,0.0,i,0.1,-106.4,-231.4,-1.1,-190.3,x,x,697 NFkB conf=i
Cc1ccc(S(=O)(=O)Nc2cccc3ncccc23)s1,-0.4,-155.9,3.2,102.2*,82.5*,-0.4,21.2,52.9,5.2,
COc1ccc(-c2cc(-c3ccccc3)no2)cc1,0.0,-351.1,2.6,-127.6,-224.1,0.4,-145.4,x,x,697 NFkB conf=-375.6
Nc1nc2n[nH]nc2c(=O)[nH]1,-0.1,-51.7,0.5,81.1*,64.3*,-0.3,74.4*,23.6,52.8,
CC(=O)N1c2ccc(S(=O)(=O)N3CCC(C(=O)Nc4cccc(C(F)(F)F)c4)CC3)cc2CC1C (stereo not given),0.7,-23.3,-1.3,58.5,16.8,3.2,x,61.3,43.9,
Cc1nn(-c2ccccc2Cl)c(Cl)c1/C=N/Nc1nc2ccccc2s1,-0.3,-222.8,-4.0,51.7,67.4*,9.5,85.5*,77.4*,67.1,
CSc1ccc(COC(=O)c2cc([N+](=O)[O-])ccc2N2CCOCC2)cc1,-0.1,-84.8,-0.7,60.5,81.1*,-1.2,66.3*,12.0,26.9,
SMILES,aDG glyco act,697 NFkB inh,NR2E3 ag-1,NR2E3 ag-2,Jurkat NFkB inh,MPTP inh,Jurkat NFkB conf,NR2E3 ag confirm,GAL4-VP16 luc,others
Cc1ccc(C(=O)N/N=C/c2ccc([N+](=O)[O-])s2)cc1,12.7*,38.2*,-4.2,69.2,64.4*,-28.5,48.5*,-2.6,67.8,697 NFkB conf=16.1
Cc1cc(C(=O)COc2cccnc2[N+](=O)[O-])c(C)n1-c1ccccc1F,0.2,-12.9,-3.2,50.0,36.6,1.7,x,58.0,35.2,
COCCNC(=O)C[C@@H]1C[C@H]2c3cc(NC(=O)Nc4ccc(F)cc4)ccc3O[C@H]2[C@H](CO)O1,-0.1,x,x,5.7,x,-0.7,x,x,x,
CC(C)c1ccc(NC(=O)c2ccc(Br)o2)cc1,-0.1,-262.4,-2.0,-139.8,-172.1,6.7,-118.9,x,x,697 NFkB conf=-294.6
Cc1cc(C(=O)N2CC=C(c3ccccc3)CC2)c2ccccc2n1,-0.2,-15.8,1.9,24.8,67.4*,3.3,45.3,x,x,
Nc1nnnn1/N=C/C(Br)=C/c1ccccc1,-0.5,-60.9,2.8,65.3,57.5*,0.4,16.2,46.7,30.5,
O=C(CN1C(=O)c2ccccc2S1(=O)=O)c1ccc2c(c1)OCCCO2,-0.2,94.5*,-0.2,97.4*,95.7*,2.2,93.7*,93.9*,89.0*,697 NFkB conf=88.6*
CN(CC(=O)Nc1ccc(Cl)c(C(F)(F)F)c1)CC(=O)NC1CCCCC1,0.4,0.0,-0.2,60.5,4.3,-0.5,x,53.2,37.1,
Cc1cc(C(=O)Nc2sc(C)c(-c3ccc(F)cc3)c2C(N)=O)no1,0.0,-294.4,2.9,-106.4,-191.5,-0.8,-96.4,x,x,697 NFkB conf=-204.1
COc1ccc(OCC(O)CN2CCC(CN3C(=O)c4cccc5cccc(c45)C3=O)CC2)cc1 (stereo not given),1.1,4.5,0.5,23.3,-4.3,18.7,x,x,x,
CC(=O)N1c2ccc(S(=O)(=O)N3CCC(C(=O)Nc4cccc(C)n4)CC3)cc2CC1C (stereo not given),-0.1,-7.2,-3.8,49.7,53.8*,0.7,50.4*,17.9,5.5,
CC1CCN(c2nc3ccc(C(=O)O)cc3s2)CC1,-0.1,51.5*,-4.3,-22.4,82.6*,-1.5,77.5*,x,x,697 NFkB conf=42.1*

# Compound activity deposited in PubChem BioAssay by several laboratories.
